Rows were chosen to be rich in hits. Some 0.27% of all compounds tested hit in one or more screens of this group.
Mdm2 ligase inh – inhibitors of human Mdm2 E3 ubiquitin ligase; Q00987; cell-based MDM2 ubiquitination luciferase reporter, 2 h; 0 = plate control, 100 = twice control, blank-subtracted; signal enhancement, % at 5 µM; AID 1230; 0.11% of 210,000 active;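 active = signal enhancement of 30% or more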;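 note: luminescence tracks abundance of the self-degrading MDM2-luciferase fusion protein; higher signal means inhibition of MDM2 E3 ligase activity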
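test system = mammalian cells stably expressing self-ubiquitinating, self-degrading MDM2 E3–luciferase fusion | quantity = 2000 cells/well | incubation = cell settling 4 h, compound treatment 2 h, both 37 °C | signal = luminescence with SteadyLite reagent, 15 min at room temperature | evaluation = % enhancement relative to plate controls after blank subtraction | benchmarks = plate controls and plate blanks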
Bim-Bfl-1 – human Bim-Bfl-1 interaction inhibition | Q16548 | Bead-based flow cytometry, Bim-Bfl-1 binding inhibition | inhibition, % at 10 µM | 0.12% of 190,000 active | AID 1008
Target sequence (Q16548 whole entry, looked up): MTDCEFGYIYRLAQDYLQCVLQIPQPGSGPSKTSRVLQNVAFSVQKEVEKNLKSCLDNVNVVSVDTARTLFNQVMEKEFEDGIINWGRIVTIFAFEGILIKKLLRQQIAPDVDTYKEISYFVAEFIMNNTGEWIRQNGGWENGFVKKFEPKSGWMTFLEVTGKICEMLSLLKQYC
Bcl-2 Bim block – inhibitors of Bim-Bcl-2 interaction, human; Bead-based flow cytometry, Bim peptide-Bcl-2 binding; inhibition, % at 10 µM; 0.06% of 190,000 active; P10415; in the data active = inhibition above about 40%; inconclusive = no clear call, values can overlap the other calls
Bcl-XL Bim block – disrupts Bim peptide binding to human Bcl-XL | Q07817 | inhibition, % at 10 µM | bead flow cytometry, fluorescence | 0.04% of 190,000 active
Target sequence (Q07817 whole entry, looked up): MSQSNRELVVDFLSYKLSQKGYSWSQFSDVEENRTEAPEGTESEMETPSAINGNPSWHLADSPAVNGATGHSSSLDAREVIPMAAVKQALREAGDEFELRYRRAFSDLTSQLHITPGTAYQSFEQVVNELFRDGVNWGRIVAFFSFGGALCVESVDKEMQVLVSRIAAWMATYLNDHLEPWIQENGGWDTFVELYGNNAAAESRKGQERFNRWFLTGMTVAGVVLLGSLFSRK
Bcl-B Bim block – disrupts Bim peptide binding to human Bcl-B. 0.073% of 190,000 active. bead-based flow cytometry. inhibition, % at 10 µM. Q9HD36
Bim-Bcl-W – human Bim-Bcl-W interaction inhibition. Q92843. bead-based flow cytometry, Bim peptide-Bcl-W binding. inhibition, % at 10 µM. 0.02% of 190,000 active;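 note: higher means less fluorescent Bim peptide bound to Bcl-W beads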
Target sequence (Q92843 whole entry, looked up): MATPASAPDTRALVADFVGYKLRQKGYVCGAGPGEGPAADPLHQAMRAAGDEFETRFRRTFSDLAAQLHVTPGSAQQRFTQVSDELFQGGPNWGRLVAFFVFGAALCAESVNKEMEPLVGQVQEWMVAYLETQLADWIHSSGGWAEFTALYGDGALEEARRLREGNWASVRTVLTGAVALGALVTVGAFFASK
Each line names hits and unclear results; the compound was inactive in the other large screens. Cut-off read from the data, not from the text of the source, unless noted: active = inhibition above about 40%.

CC1C=CCC2C(=O)N(c3ccc(OC(=O)c4cccs4)cc3)C(=O)C12 (configuration not stated)	Bim-Bfl-1 55, Bcl-2 Bim block 79, Bcl-B Bim block 70
Cc1cc(C)c(S(=O)(=O)c2ccccc2)c(OC(=O)c2cc(F)c(F)cc2Cl)n1	Mdm2 ligase inh 35
Clc1nc2ccccc2cc1/C=N/Nc1nc2ccccc2[nH]1	Bim-Bfl-1 69, Bcl-2 Bim block 93, Bcl-XL Bim block 58, Bcl-B Bim block 94, Bim-Bcl-W 58 (no result: Mdm2 ligase inh)
CCOc1cc(NC(=S)NCC2CCCO2)c(OCC)cc1NC(=O)c1ccc(OC)cc1 (configuration not stated)	none
Cc1cc(C)n(C(=O)/C(C#N)=N/Nc2cc(Cl)cc(Cl)c2)n1	none
CCOC(=O)c1c(NC(=O)C2CCCO2)sc2c1CCC2 (configuration not stated)	none
Cc1sc2c(c1C)C(O)=C(C(=O)Nc1ccccc1)S(=O)(=O)N2C	none (no result: Bim-Bfl-1, Bcl-2 Bim block, Bcl-XL Bim block, Bcl-B Bim block, Bim-Bcl-W)
Clc1cccc(Cl)c1-c1noc(CN2CCOCC2)n1	none (no result: Bim-Bfl-1, Bcl-2 Bim block, Bcl-XL Bim block, Bcl-B Bim block, Bim-Bcl-W)
Cc1cn(CC2COC(C)(C)O2)c(=O)[nH]c1=O (configuration not stated)	none
Cc1cc(C(=O)CSc2nnc(Nc3ccccc3)s2)c(C)n1CC1CCCO1 (configuration not stated)	Mdm2 ligase inh 31
Cc1cc(C(=O)CSc2nnc(Nc3ccccc3F)s2)c(C)n1CC1CCCO1 (configuration not stated)	none
CCC(/C=C1\Sc2ccc(OC)cc2N1CC)=C\c1sc2ccc(OC)cc2[n+]1CCCS(=O)(=O)[O-]	none
Cc1ncc([N+](=O)[O-])n1Cc1cccc(F)c1	none
O=C(Nc1ccc(F)cc1)c1ccccc1S(=O)(=O)c1ccccc1[N+](=O)[O-]	Mdm2 ligase inh 49
S=c1[nH]nc(-c2cccnc2)n1/N=C/c1ccccc1	none (no result: Bim-Bfl-1, Bcl-2 Bim block, Bcl-XL Bim block, Bcl-B Bim block, Bim-Bcl-W)
COc1ccc(N2C(=O)c3ccccc3C2=O)cc1	none
COc1ccc(OC)c(/C=C/C(=O)NCCc2nc3ccccc3[nH]2)c1	none (no result: Bim-Bfl-1, Bcl-2 Bim block, Bcl-XL Bim block, Bcl-B Bim block, Bim-Bcl-W)
Clc1cccc(Cl)c1CNc1ccc(N2CCCC2)cc1	Bim-Bfl-1 59
COc1cc2c(cc1OC)CN(C(=O)c1ccco1)CC2	Mdm2 ligase inh 35
Cc1ccc(C)c(Oc2ncnc(N)c2[N+](=O)[O-])c1	Bim-Bfl-1 43, Bcl-XL Bim block 46
CCOC(=O)c1c(NC(=S)Nc2ccccc2)sc2c1CCN(CC)C2	Mdm2 ligase inh 51
Cc1nc(NCCCn2ccnc2)c2ccccc2n1	none
Cc1cc(OC(=O)c2cc(F)c(F)cc2Cl)nc(C)n1	none
NC(=O)c1c(NC(=O)C2CCCO2)sc2c1CCCC2 (configuration not stated)	Mdm2 ligase inh 34, Bcl-XL Bim block 42
COc1ccccc1-n1c(-c2ccc(NS(C)(=O)=O)cc2)n[nH]c1=S	none
CCN(CC)c1ccc(/C=C2\C(=O)c3ccc(C(=O)O)cc3C2=O)cc1	Mdm2 ligase inh 79, Bcl-2 Bim block inconclusive (no result: Bim-Bfl-1, Bcl-XL Bim block, Bcl-B Bim block, Bim-Bcl-W)
CSc1nnc2c3cc(C)ccc3n(Cc3ccccc3)c2n1	Bcl-2 Bim block 48
O=C1c2ccccc2-c2onc3ccc(NCCCn4ccnc4)c1c23	Bim-Bfl-1 79, Bcl-2 Bim block 88, Bcl-XL Bim block 100, Bcl-B Bim block 92, Bim-Bcl-W 94
O=C(c1ccccc1NS(=O)(=O)c1ccc(Br)s1)N1CCCC1	Bim-Bfl-1 49
N#CCc1cc2ccc3cccc4ccc(c1)c2c34	none (no result: Bim-Bfl-1, Bcl-2 Bim block, Bcl-XL Bim block, Bcl-B Bim block, Bim-Bcl-W)
CC(=O)NC(=O)Nc1sc(=S)n(C)c1C	Bim-Bfl-1 56, Bcl-XL Bim block 49
Cc1ccc(Cl)c(OCCCCN(C)Cc2ccccc2)c1	none
COC(Cn1cc(C)c(=O)[nH]c1=O)OC	Mdm2 ligase inh 42
Cc1ccc(NC(=O)Nc2sc(=S)n(C)c2C)cc1	none
O=C(c1ccccc1NS(=O)(=O)c1ccc(F)cc1)N1CCCC1	none
CN(CCCOc1ccccc1Br)Cc1ccccc1	Bim-Bfl-1 99, Bcl-2 Bim block 91, Bcl-XL Bim block 102, Bcl-B Bim block 108, Bim-Bcl-W 98
CCCOC(=O)c1ccc(O)c(OC)c1	Mdm2 ligase inh 45
CCC(/C=C1\Sc2ccc(OC)cc2N1CCO)=C\c1sc2ccc(OC)cc2[n+]1CCO	Bim-Bfl-1 62, Bcl-2 Bim block 60, Bcl-XL Bim block 51, Bim-Bcl-W 40
Fc1cccc(Cl)c1/C=N/n1c(-c2cccnc2)n[nH]c1=S	Mdm2 ligase inh 45
CC(=O)Nc1ccc(S(=O)(=O)N2CCCC(C(=O)O)C2)cc1 (configuration not stated)	none
COc1cc(NCCCCCCCN)c2ncccc2c1	Bcl-2 Bim block 51, Bcl-XL Bim block 49, Bcl-B Bim block 71, Bim-Bcl-W 48
Cc1ccn(C(=O)c2ccc(NC(=O)CC(C)C)cc2)n1	none
COc1ccc(OCC(=O)N2CCN(S(=O)(=O)c3ccccc3[N+](=O)[O-])CC2)cc1	none
CCOc1cc(NC(=S)NC)c(OCC)cc1NC(=O)c1ccc(OC)cc1	Bim-Bfl-1 45, Bcl-2 Bim block 53, Bcl-B Bim block 41, Bim-Bcl-W 49
COCCn1c(N)c(C(=O)Nc2sc3c(c2C(=O)OC)CCCC3)c2nc3ccccc3nc21	Bcl-XL Bim block 41
COc1cccc(/C=N/NC(=O)CN2CC(c3ccccc3)CC2=O)c1OC (configuration not stated)	none
COc1ccccc1OCc1ccc(C(=O)Nc2ccccc2F)cc1	Bcl-2 Bim block 47, Bcl-B Bim block 63
C/C(=N\NC(=O)Cc1cccn1C)c1ccc2ccccc2c1	Bcl-2 Bim block 50, Bcl-B Bim block 46
C/C(=N/NC(=O)Cc1cccn1C)c1ccccc1	none
CCNCc1ccccc1OCc1ccccc1	none
COC(=O)/C=C/c1ccc(OC(=O)OC)c(OC(=O)OC)c1	none
COc1ccccc1-n1c(-c2ccc(Cl)cc2)c[nH]c1=S	Bcl-B Bim block 42
CCOc1ccc(NC(=O)CN(C)S(=O)(=O)c2cnc[nH]2)cc1	Mdm2 ligase inh 32
CCOc1ccc(OCC)c(NC(=O)CN(C)S(=O)(=O)c2cnc[nH]2)c1	none
CS(=O)(=O)NCCSc1cc(C(F)(F)F)nc2ccccc12	none (no result: Bim-Bfl-1, Bcl-2 Bim block, Bcl-XL Bim block, Bcl-B Bim block, Bim-Bcl-W)
COc1cc(OC)c([N+](=O)[O-])cc1/C=N/NC(=O)c1ccncc1	Bim-Bcl-W 40
O=C(CSc1nnc(-c2cccnc2)n1C1CCCCC1)NC1CCCCC1	Mdm2 ligase inh 36
O=C1CCCCc2sc(Br)c([N+](=O)[O-])c2N1	none (no result: Bim-Bfl-1, Bcl-2 Bim block, Bcl-XL Bim block, Bcl-B Bim block, Bim-Bcl-W)
COCCn1c(N)c(C(=O)NCC2CCCO2)c2nc3ccccc3nc21 (configuration not stated)	none
Cc1ccc(-c2nc3c(c(=O)[nH]c(=O)n3Cc3ccccc3)n2C)o1	Bim-Bfl-1 40
C(=N\Nc1nc2ccccc2[nH]1)/c1ccncc1	none
Cc1c(NC(=O)CN2CCN(c3ccc(O)cc3)CC2)c(=O)n(-c2ccccc2)n1C	none

Compound activity: PubChem BioAssay, several laboratories
